This is an account of results in ChEMBL document CHEMBL1137312, “Design and synthesis of a novel photoaffinity ligand for the dopamine and serotonin transporters based on 2beta-carbomethoxy-3beta-biphenyltropane” (J Med Chem, 2006).

Assay [1] deals with Sodium-dependent serotonin transporter (Rattus norvegicus, UniProt P31652). Put plainly: Displacement of [3H]citaloporam from SERT in rat brain. In kind it is tissue-based. The method in brief: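 Competition binding against [3H]citalopram in rat brain stem or midbrain membranes. Ligand was used as free base, freshly prepared and kept in the dark. Ki from at least three independent experiments, each in triplicate. Values are mean ± SEM.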
Chain of Sodium-dependent serotonin transporter (P31652 whole entry): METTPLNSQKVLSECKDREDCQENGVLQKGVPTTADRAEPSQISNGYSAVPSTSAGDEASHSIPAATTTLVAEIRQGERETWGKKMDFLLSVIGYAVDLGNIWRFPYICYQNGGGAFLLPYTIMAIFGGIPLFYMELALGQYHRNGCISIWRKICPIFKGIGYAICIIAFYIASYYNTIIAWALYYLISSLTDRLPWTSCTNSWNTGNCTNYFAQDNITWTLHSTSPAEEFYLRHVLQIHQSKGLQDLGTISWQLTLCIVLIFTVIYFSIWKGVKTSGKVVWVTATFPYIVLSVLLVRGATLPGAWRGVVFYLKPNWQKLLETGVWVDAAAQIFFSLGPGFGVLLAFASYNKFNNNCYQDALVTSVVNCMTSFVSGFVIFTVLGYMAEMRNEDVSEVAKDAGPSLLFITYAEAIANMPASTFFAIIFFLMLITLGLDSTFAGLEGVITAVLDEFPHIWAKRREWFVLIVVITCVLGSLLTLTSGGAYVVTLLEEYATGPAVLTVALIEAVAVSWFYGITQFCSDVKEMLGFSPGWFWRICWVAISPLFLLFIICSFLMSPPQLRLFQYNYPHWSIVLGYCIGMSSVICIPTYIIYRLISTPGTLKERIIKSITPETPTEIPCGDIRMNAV

Assay [2] concerns the target Sodium-dependent dopamine transporter (Rattus norvegicus, UniProt P23977). Kind of assay: Displacement of [3H]WIN-35428 from DAT in rat striatal membrane. Type of assay: cell membranes, Striatum. The method in brief:
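Competition binding against [3H]WIN 35 428 in rat striatal membranes. Ligand was used as free base, freshly prepared and kept in the dark. Ki from at least three independent experiments, each in triplicate. Values are mean ± SEM.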

The target of assay [3] is Sodium-dependent dopamine transporter (Homo sapiens) (UniProt Q01959). Put plainly: Photo labeling activity at human DAT expressed in HEK293 cells. In kind it is cell-based. The settings on record: tested as the 125I-labelled form. The method in brief: (§1)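 HEK 293 cells expressing hDAT or hSERT were photolabeled with [125I] azido ligand (specific activity about 2000 mCi/µmol, radiochemical purity 99%). Cells were solubilized and lysates immunoprecipitated with DAT- or SERT-specific antisera. Read-out was SDS-PAGE and autoradiography, detecting labeled protein bands of 80 or 66 kDa.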
Chain of Sodium-dependent dopamine transporter (Homo sapiens) (Q01959 whole entry): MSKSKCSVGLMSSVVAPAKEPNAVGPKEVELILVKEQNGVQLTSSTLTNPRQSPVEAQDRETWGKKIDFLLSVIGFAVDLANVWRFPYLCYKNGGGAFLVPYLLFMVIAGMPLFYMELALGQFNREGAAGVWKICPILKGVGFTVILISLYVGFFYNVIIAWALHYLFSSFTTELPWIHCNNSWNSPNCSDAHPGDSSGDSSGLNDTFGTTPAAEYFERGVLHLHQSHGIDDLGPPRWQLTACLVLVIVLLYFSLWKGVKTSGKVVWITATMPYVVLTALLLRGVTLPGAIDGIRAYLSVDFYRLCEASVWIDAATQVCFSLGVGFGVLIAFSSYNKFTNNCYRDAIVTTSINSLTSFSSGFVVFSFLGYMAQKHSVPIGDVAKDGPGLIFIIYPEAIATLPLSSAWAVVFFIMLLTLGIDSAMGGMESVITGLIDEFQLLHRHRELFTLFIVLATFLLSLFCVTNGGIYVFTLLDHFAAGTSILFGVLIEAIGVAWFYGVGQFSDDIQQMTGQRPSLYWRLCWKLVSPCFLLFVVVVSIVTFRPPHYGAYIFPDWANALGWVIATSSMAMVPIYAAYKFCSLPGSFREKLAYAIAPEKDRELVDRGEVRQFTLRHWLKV

The target of assay [4] is Sodium-dependent serotonin transporter (Homo sapiens) (UniProt P31645). Put plainly: Photo labeling activity at human SERT expressed in HEK293 cells in the presence of (-)cocaine. Type of assay: cell-based. The following applies: tested as the 125I-labelled form. The method in brief:
(§2)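 Cocaine-protection version of the photolabeling. HEK 293 cells expressing hDAT or hSERT were photolabeled with [125I] azido ligand in the presence of 10 µM (-)cocaine. Cells were solubilized and immunoprecipitated with transporter-specific antisera. Read-out was SDS-PAGE and autoradiography.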

Assay [5] shares this target. Put plainly: Photo labeling activity at human SERT expressed in HEK293 cells. In kind it is cell-based. The following applies: tested as the 125I-labelled form. The method in brief: as §1
For assay [6], the target named is Sodium-dependent dopamine transporter (Homo sapiens) (UniProt Q01959). Put plainly: Photo labeling activity at human DAT expressed in HEK293 cells in the presence of (-)cocaine. In kind it is cell-based. The following applies: tested as the 125I-labelled form. The method in brief:
as §2

Structures are written as SMILES. The source made the active and inactive calls. The calls are words filed in the database; no cut-off is given here.

Chain of Sodium-dependent dopamine transporter (P23977 whole entry): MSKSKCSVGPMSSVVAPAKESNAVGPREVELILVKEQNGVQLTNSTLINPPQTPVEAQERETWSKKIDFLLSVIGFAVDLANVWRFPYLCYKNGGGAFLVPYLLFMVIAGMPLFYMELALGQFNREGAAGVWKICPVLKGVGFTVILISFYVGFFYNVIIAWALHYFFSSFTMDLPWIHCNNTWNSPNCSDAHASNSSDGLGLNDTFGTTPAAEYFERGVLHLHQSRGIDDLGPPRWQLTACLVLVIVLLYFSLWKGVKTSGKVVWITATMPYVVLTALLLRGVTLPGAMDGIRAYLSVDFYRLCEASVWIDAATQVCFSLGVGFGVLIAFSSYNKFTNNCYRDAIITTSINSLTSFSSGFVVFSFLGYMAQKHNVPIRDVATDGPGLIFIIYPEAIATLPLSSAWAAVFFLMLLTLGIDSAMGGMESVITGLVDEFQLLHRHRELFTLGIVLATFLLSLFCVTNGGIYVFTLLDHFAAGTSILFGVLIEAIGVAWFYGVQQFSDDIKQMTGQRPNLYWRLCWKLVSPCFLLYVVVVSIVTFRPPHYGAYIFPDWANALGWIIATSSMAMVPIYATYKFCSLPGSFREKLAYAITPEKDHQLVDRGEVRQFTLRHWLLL
Chain of Sodium-dependent serotonin transporter (Homo sapiens) (P31645 whole entry, looked up): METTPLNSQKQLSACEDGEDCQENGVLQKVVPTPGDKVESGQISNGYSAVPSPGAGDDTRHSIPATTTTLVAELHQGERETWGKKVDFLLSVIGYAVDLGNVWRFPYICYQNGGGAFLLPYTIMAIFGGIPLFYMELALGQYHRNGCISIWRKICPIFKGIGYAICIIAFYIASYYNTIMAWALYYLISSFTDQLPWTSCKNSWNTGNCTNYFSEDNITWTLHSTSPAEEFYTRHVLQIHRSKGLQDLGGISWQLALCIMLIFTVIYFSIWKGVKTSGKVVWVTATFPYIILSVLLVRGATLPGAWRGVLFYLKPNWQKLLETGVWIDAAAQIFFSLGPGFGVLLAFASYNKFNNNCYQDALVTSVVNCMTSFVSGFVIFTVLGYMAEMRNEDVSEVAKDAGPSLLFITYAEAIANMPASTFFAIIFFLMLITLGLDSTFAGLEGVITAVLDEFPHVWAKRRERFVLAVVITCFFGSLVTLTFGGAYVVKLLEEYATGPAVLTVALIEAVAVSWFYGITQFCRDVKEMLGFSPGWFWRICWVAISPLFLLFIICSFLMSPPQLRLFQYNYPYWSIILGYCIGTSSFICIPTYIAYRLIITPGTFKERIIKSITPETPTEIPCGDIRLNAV

With `COC(=O)[C@@H]1C2CCC(C[C@@H]1c1ccc(-c3ccc([N+](=O)[O-])cc3)cc1)N2C` (some centres undefined), the inhibition constant Ki in assay [1] is 51 nM; in assay [2], 5.03 nM.

Turning to `COC(=O)[C@@H]1C2CCC(C[C@@H]1c1ccc(-c3ccc(N)cc3)cc1)N2C` (some centres undefined), the figures for the Ki in assay [1] and in assay [2] were 1070 nM and 12.9 nM, respectively.

With `COC(=O)[C@@H]1C2CCC(C[C@@H]1c1ccc(-c3ccc(N=[N+]=[N-])c(I)c3)cc1)N2C` (some centres undefined), the result in assay [3] and in assay [5] was Active. Moreover, the outcome in assay [4] and in assay [6] was inactive. Moreover, the inhibition constant (Ki) in assay [1] was 109 nM; in assay [2], 15.1 nM.

As to `COC(=O)[C@@H]1C2CCC(C[C@@H]1c1ccc(Br)cc1)N2C` (some centres undefined), the Ki was 4.1 nM in assay [1] and 0.42 nM in assay [2].

On to `COC(=O)[C@@H]1C2CCC(C[C@@H]1c1ccc(-c3ccc(N)c(I)c3)cc1)N2C` (some centres undefined), for which the Ki came to 8.82 nM in assay [1] and 134 nM in assay [2].
